In brackets after ≈: the same amount, converted by molar mass. Activity calls are given as the source filed them. The calls are words filed in the database; no cut-off is given here.
What was measured:
[1] = system: Human alphaherpesvirus 2; experiment: Antiviral activity against HSV-2 G infected in HEL cells assessed as inhibition of virus-induced cytopathicity; type: functional, organism-based; conditions: strain G
How it was run: (§1)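 Confluent monolayers (HEL, Vero, HeLa or CrFK, as applicable) were inoculated with 100 CCID50 of virus, with 1 CCID50 being the dose that infects 50% of cultures. Infection ran in the presence of varying compound concentrations. Inhibition of virus-induced cytopathicity was scored against infected cultures left untreated.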

[2] = system: Human alphaherpesvirus 1; experiment: Antiviral activity against HSV-1 KOS infected in HEL cells assessed as inhibition of virus-induced cytopathicity; type: functional, organism-based; how it was run: as §1
[3] = Solubility of the compound in octanol at pH 7.4 by HPLC analysis; type: physicochemical
[4] = n-octanol-PBS buffer distribution coefficient, log D of the compound at pH 7.4 after 24 hrs by HPLC analysis; type: physicochemical
[5] = Aqueous solubility of the compound in PBS buffer at pH 7.4 after 24 hrs by HPLC analysis; type: physicochemical; conditions: pH 7.4, 24 h
[6] = Selectivity index, ratio of CC50 for cat CRFK cells to IC50 for chloroquine-resistant asexual erythrocytic stage of Plasmodium falciparum Dd2; type: functional
How it was run: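 Ratio of CRFK CC50 (μM) to Dd2 IC50 […]. CC50 is the 50% cytotoxic concentration in feline kidney CRFK cells, measured as cell viability by colorimetric formazan-based MTS assay. Dd2 IC50 is from the parasite LDH growth-inhibition assay.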

[7] = Cytotoxicity against cat CRFK cells assessed as cell viability by MTS assay; type: cell-based, Felis catus
How it was run: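 CRFK cells were exposed to varying sample concentrations. Cell viability was measured with the colorimetric formazan-based MTS assay, and the 50% cytotoxic concentration (CC50) was derived from it.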

[8] = Cytotoxicity against human HeLa cells assessed as alteration of cell morphology by microscopic analysis; type: cell-based; conditions: read-out: MIC
How it was run: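 Cells (Vero, HEL, MDCK or HeLa) were exposed to a range of sample concentrations. The value reported is the concentration required to cause a microscopically detectable alteration of normal cell morphology.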

[9] = system: Plasmodium falciparum; experiment: Antiplasmodial activity against chloroquine-resistant asexual erythrocytic stage of Plasmodium falciparum Dd2 assessed as parasite growth inhibition by lactate dehydrogenase assay; type: functional, organism-based
How it was run: (§2)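 Parasite lactate dehydrogenase assay (modified Makler method). Samples held as 20 mg/mL stocks in DMSO, diluted on test day. Full dose-response: starting at 10 μg/mL, 2-fold serial dilution in complete medium over 10 concentrations down to 0.02 μg/mL. Chloroquine, artesunate and MMV390048 served as references. IC50 from nonlinear dose-response curve fitting; mean of three independent experiments.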

[10] = system: Plasmodium falciparum; experiment: Antiplasmodial activity against chloroquine-sensitive asexual erythrocytic stage of Plasmodium falciparum D10 assessed as parasite growth inhibition by lactate dehydrogenase assay; type: functional, organism-based; how it was run: as §2
[11] = system: Felid alphaherpesvirus 1; experiment: Antiviral activity against Feline herpesvirus infected in cat CRFK cells assessed as inhibition of virus-induced cytopathicity; type: functional, organism-based; how it was run: as §1
[12] = system: Feline coronavirus; experiment: Antiviral activity against Feline coronavirus infected in cat CRFK cells assessed as inhibition of virus-induced cytopathicity; type: functional, organism-based; how it was run: as §1
[13] = system: Human alphaherpesvirus 3; experiment: Antiviral activity against Varicella-zoster virus infected in HEL cells assessed as inhibition of virus-induced cytopathicity; type: functional, organism-based
[14] = system: Human betaherpesvirus 5; experiment: Antiviral activity against Cytomegalovirus Davis infected in HEL cells assessed as inhibition of virus-induced cytopathicity; type: functional, organism-based
[15] = system: Human betaherpesvirus 5; experiment: Antiviral activity against Cytomegalovirus AD169 infected in HEL cells assessed as inhibition of virus-induced cytopathicity; type: functional, organism-based
[16] = system: Respiratory syncytial virus; experiment: Antiviral activity against Respiratory syncytial virus infected in human HeLa cells assessed as inhibition of virus-induced cytopathicity; type: functional, organism-based; how it was run: as §1
[17] = system: Coxsackievirus B4; experiment: Antiviral activity against Coxsackievirus B4 infected in human HeLa cells assessed as inhibition of virus-induced cytopathicity; type: functional, organism-based; how it was run: as §1
[18] = system: Influenza A virus H3N2; experiment: Antiviral activity against Influenza A virus H3N2 infected in MDCK cells assessed as inhibition of virus-induced cytopathicity; type: functional, organism-based
How it was run: (§3)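 Confluent monolayers in 96-well plates were inoculated with 100 CCID50 of virus in the presence of varying concentrations of compound. Read-out was inhibition of virus-induced cytopathicity, compared with untreated infected cultures. Cytotoxicity was judged microscopically or by MTT viability staining.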

[19] = system: Vesicular stomatitis virus; experiment: Antiviral activity against Vesicular stomatitis virus infected in human HeLa cells assessed as inhibition of virus-induced cytopathicity; type: functional, organism-based; how it was run: as §3
[20] = system: Influenza A virus; experiment: Antiviral activity against influenza A virus H1N1 infected in MDCK cells assessed as inhibition of virus-induced cytopathicity; type: functional, organism-based; how it was run: as §3
[21] = system: Punta Toro virus; experiment: Antiviral activity against Punta Toro virus infected in African green monkey Vero cells assessed as inhibition of virus-induced cytopathicity; type: functional, organism-based; how it was run: as §1
[22] = system: Coxsackievirus B4; experiment: Antiviral activity against Coxsackievirus B4 infected in African green monkey Vero cells assessed as inhibition of virus-induced cytopathicity; type: functional, organism-based; how it was run: as §1
[23] = system: Sindbis virus; experiment: Antiviral activity against Sindbis virus infected in African green monkey Vero cells assessed as inhibition of virus-induced cytopathicity; type: functional, organism-based
[24] = system: Mammalian orthoreovirus 1; experiment: Antiviral activity against Reovirus 1 infected in African green monkey Vero cells assessed as inhibition of virus-induced cytopathicity; type: functional, organism-based; how it was run: as §1
[25] = system: Human respirovirus 3; experiment: Antiviral activity against parainfluenza virus 3 infected in African green monkey Vero cells assessed as inhibition of virus-induced cytopathicity; type: functional, organism-based; how it was run: as §1
[26] = system: Human alphaherpesvirus 1; experiment: Antiviral activity against thymidine kinase-negative acyclovir-resistant HSV-1 KOS infected in HEL cells assessed as inhibition of virus-induced cytopathicity; type: functional, organism-based; how it was run: as §3
[27] = system: Vesicular stomatitis virus; experiment: Antiviral activity against Vesicular stomatitis virus infected in HEL cells assessed as inhibition of virus-induced cytopathicity; type: functional, organism-based; how it was run: as §3
[28] = system: Vaccinia virus; experiment: Antiviral activity against Vaccinia virus infected in HEL cells assessed as inhibition of virus-induced cytopathicity; type: functional, organism-based; conditions: Orthopoxvirus vaccinia; how it was run: as §3

SMILES	inhibition [1]	inhibition [2]	solubility [3]	logD at 24 h [4]	solubility [5]	Ratio CC50/IC50 [6]	CC50 [7]	MCC [8]	IC50 [9]	IC50 [10]	inhibition [11]	inhibition [12]	inhibition [13]	inhibition [14]	inhibition [15]	inhibition [16]	inhibition [17]	inhibition [18]	inhibition [19]	inhibition [20]	also measured
Clc1ccc2c(NCCNc3nccc(Cl)n3)ccnc2c1	inactive	inactive	2.85 µM (≈ 0.952 µg/mL)	0.501	0.9 µM (≈ 0.301 µg/mL)	>12.53	> 100000 nM	> 100 µM	7680 nM	2510 nM	inactive	inactive	inactive	inactive	inactive	inactive	inactive	inactive	inactive	inactive	inhibition [21]: inactive; inhibition [22]: inactive; inhibition [23]: inactive; inhibition [24]: inactive; inhibition [25]: inactive; inhibition [26]: inactive; inhibition [27]: inactive; inhibition [28]: inactive
Clc1ccc2c(NCCCNc3nccc(N4CCNCC4)n3)ccnc2c1	inactive	inactive	0.75 µM (≈ 0.298 µg/mL)	0.102	0.6 µM (≈ 0.239 µg/mL)	36	74000 nM	100 µM	2000 nM	113 nM	inactive	inactive	inactive	inactive	inactive	inactive	inactive	inactive	inactive	inactive	inhibition [21]: inactive; inhibition [22]: inactive; inhibition [23]: inactive; inhibition [24]: inactive; inhibition [25]: inactive; inhibition [26]: inactive; inhibition [27]: inactive; inhibition [28]: inactive
Clc1ccc2c(NCCCCNc3nccc(Cl)n3)ccnc2c1	inactive	inactive	3.86 µM (≈ 1.4 µg/mL)	0.742	0.7 µM (≈ 0.254 µg/mL)	>518	> 100000 nM	100 µM	193 nM	179 nM	inactive	inactive	inactive	inactive	inactive	inactive	inactive	inactive	inactive	inactive	inhibition [21]: inactive; inhibition [22]: inactive; inhibition [23]: inactive; inhibition [24]: inactive; inhibition [25]: inactive; inhibition [26]: inactive; inhibition [27]: inactive; inhibition [28]: inactive
Clc1ccc2c(NCCCNc3ccnc(Cl)n3)ccnc2c1	inactive	inactive	1.01 µM (≈ 0.352 µg/mL)	0.229	0.6 µM (≈ 0.209 µg/mL)	>483	> 100000 nM	> 100 µM	207 nM	270 nM	inactive	inactive	inactive	inactive	inactive	inactive	inactive	inactive	inactive	inactive	inhibition [21]: inactive; inhibition [22]: inactive; inhibition [23]: inactive; inhibition [24]: inactive; inhibition [25]: inactive; inhibition [26]: inactive; inhibition [27]: inactive; inhibition [28]: inactive

Reference: ChEMBL document CHEMBL3112527, “Quinoline-pyrimidine hybrids: synthesis, antiplasmodial activity, SAR, and mode of action studies” (J Med Chem, 2014)
